Experiment [1] relates to Mycobacterium tuberculosis. Put plainly: Inhibition of Mycobacterium tuberculosis T6PP using T6P as substrate assessed as fraction of enzyme unbound with compound by measuring ratio of initial velocities of T6P substrate hydrolysis in presence and absence of compound at 1 mM after 5 mins by BioMol green dye based HTS assay. In short, it runs like this: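 Mt-T6PP (5–25 nM, freshly purified) in 25 mM Hepes pH 7.5, 50 mM NaCl, 5 mM MgCl₂, 5% glycerol at 25 °C. T6P at Km. Initial velocity was measured with and without 1 mM inhibitor; released phosphate read as absorbance at 625 nm after 30 min incubation. VI/V is the unbound-enzyme fraction.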

Experiment [2] can be described thus: Inhibition of Mycobacterium tuberculosis T6PP using T6P as substrate by Lineweaver-Burk plot analysis. In short, it runs like this: (§1)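 Continuous phosphate-release assay (EnzChek, MESG/purine nucleoside phosphorylase) at 25 °C. Initial velocities of T6P hydrolysis by T6PP were taken at varied T6P with inhibitor at 0, Ki and 2×Ki. Km and Vmax come from double-reciprocal plots.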

In experiment [3] the test system is Mycobacterium tuberculosis. Put plainly: Inhibition of Mycobacterium tuberculosis T6PP assessed as Km for substrate using T6P as substrate at 1 mM by Lineweaver-Burk plot analysis. In short, it runs like this:
as §1

The test system of experiment [4] is Mycobacterium tuberculosis. Put plainly: Inhibition of Mycobacterium tuberculosis T6PP assessed as Vmax for substrate using T6P as substrate by Lineweaver-Burk plot analysis. In short, it runs like this: as §1

As to `OC[C@H]1O[C@@H](n2cc(-c3ccccc3)nn2)[C@H](O)[C@@H](O)[C@@H]1O`, the Ratio in experiment [1] was 0.95. The same measure, in the same setting: in the case of `O=S(=O)(O)OC[C@H]1O[C@@H](Oc2ccccc2)[C@H](O)[C@@H](O)[C@@H]1O` it was 0.94; in that of `CO[C@H]1O[C@H](COS(=O)(=O)O)[C@@H](OCc2ccccc2)[C@H](O)[C@H]1O`, 1.11. With `O=P(O)(O)OC[C@H]1O[C@@H](Oc2ccccc2)[C@H](O)[C@@H](O)[C@@H]1O`, in experiment [1], the Ratio amounted to 0.94. On to `O=S(=O)(O)OC[C@H]1O[C@@H](Oc2ccc(CO)cc2)[C@H](O)[C@@H](O)[C@@H]1O`, for which the Ratio in experiment [1] is 0.85. On the same count and under the same terms, in the case of `O=Cc1ccccc1O[C@@H]1O[C@H](COS(=O)(=O)O)[C@@H](O)[C@H](O)[C@H]1O` it was 1.17; in that of `O=S(=O)(O)OC[C@H]1O[C@H](O)[C@H](O)[C@@H](O)[C@@H]1O`, 0.97. As to `O=S(=O)(O)OC[C@H]1O[C@@H](Oc2ccccc2CO)[C@H](O)[C@@H](O)[C@@H]1O`, in experiment [1], the Ratio came out at 0.89. On the same count and under the same terms, in the case of `O=S(=O)(O)OCc1cccc(O[C@@H]2O[C@H](CO)[C@@H](O)[C@H](O)[C@H]2O)c1` it was 0.96. As usually defined, the Ki is the dissociation constant of the complex between target and ligand, obtained from inhibition or displacement. Molecule `CCCCCCc1ccc(O[C@H]2O[C@H](COS(=O)(=O)O)[C@@H](O)[C@H](O)[C@H]2O)cc1` registered a Ki in experiment [2] of over 400 µM. As to `COc1cc(C=O)cc(OC)c1O[C@@H]1O[C@H](COS(=O)(=O)O)[C@@H](O)[C@H](O)[C@H]1O`, the Ratio in experiment [1] is 1.09. With `CCCCCCc1ccc(O[C@@H]2O[C@H](COS(=O)(=O)O)[C@@H](O)[C@H](O)[C@H]2O)cc1`, the inhibitory constant (Ki) in experiment [2] was over 400 µM.

For `CO[C@H]1O[C@H](COS(=O)(=O)O)[C@@H](O)[C@H](O)[C@H]1O`, the Ratio in experiment [1] was 0.91. On the same count and under the same terms, in the case of `CCCCCCCCO[C@@H]1O[C@H](COS(=O)(=O)O)[C@@H](O)[C@H](O)[C@H]1O` it was 0.83; in that of `Nc1ccc(O[C@@H]2O[C@H](COS(=O)(=O)O)[C@@H](O)[C@H](O)[C@H]2O)cc1`, 1; in that of `O=S(=O)(O)OC[C@H]1O[C@H](OCc2ccccc2)[C@H](O)[C@@H](O)[C@@H]1O`, 0.83. Same read-out and setting: the figure for `CC(=O)Nc1ccc(O[C@@H]2O[C@H](COS(=O)(=O)O)[C@@H](O)[C@H](O)[C@H]2O)cc1` is 0.94; for `O=[N+]([O-])c1ccc(O[C@@H]2O[C@H](COS(=O)(=O)O)[C@@H](O)[C@H](O)[C@H]2O)cc1` it is 1.27.

Turning to `OC[C@H]1O[C@@H](Oc2ccccc2)[C@H](O)[C@@H](O)[C@@H]1O`, in experiment [1], the Ratio is 0.81. Regarding `CO[C@H]1O[C@H](COS(=O)(=O)O)[C@@H](O)[C@H](OCc2ccccc2)[C@H]1O`, the Ratio in experiment [1] was 1.16. In the case of `O=S(=O)(O)OC[C@H]1O[C@@H](n2cc(-c3ccccc3)nn2)[C@H](O)[C@@H](O)[C@@H]1O`, in experiment [1], the Ratio was 0.98. Same read-out and setting: in the case of `O=S(=O)(O)OC[C@H]1O[C@@H](Oc2ccc(F)c(F)c2)[C@H](O)[C@@H](O)[C@@H]1O` it was 0.8. The term Km denotes the concentration of substrate that gives half-maximal velocity. As usually defined, the Vmax is the rate approached at saturating substrate. In experiment [2], `O=S(=O)(O)OC[C@H]1O[C@@H](Oc2ccc(-c3ccccc3)cc2)[C@H](O)[C@@H](O)[C@@H]1O` displayed a Ki of 1600 µM. Moreover, in experiment [3], the Km was found to be 838 µM. The Vmax in experiment [4] turned out to be 0.0271 µM/s. In addition, the Ratio in experiment [1] was found to be 0.58. For the molecule `OC[C@H]1O[C@@H](Nc2ccccc2)[C@H](O)[C@@H](O)[C@@H]1O`, in experiment [1], the Ratio is 0.88.

Consider `O=S(=O)(O)OC[C@H]1O[C@@H](Oc2cccc3ccccc23)[C@H](O)[C@@H](O)[C@@H]1O`, for which the Ratio in experiment [1] came out at 0.85. Turning to `O=Cc1ccc(O[C@@H]2O[C@H](COS(=O)(=O)O)[C@@H](O)[C@H](O)[C@H]2O)cc1`, the Ratio in experiment [1] worked out at 0.87.

In the case of `OC[C@H]1O[C@H](O[C@H]2O[C@H](CO)[C@@H](O)[C@H](O)[C@H]2O)[C@H](O)[C@@H](O)[C@@H]1O` [TREHALOSE], the Ratio in experiment [1] came out at 0.83. For the molecule `CCCCCCCCc1ccc(O[C@@H]2O[C@H](COS(=O)(=O)O)[C@@H](O)[C@H](O)[C@H]2O)cc1`, the Ki in experiment [2] is over 300 µM. Further, in experiment [1], the Ratio turned out to be 0.42. Taken in the same sequence, the figures for `O=S(=O)(O)OC[C@H]1O[C@H](O[C@H]2O[C@H](CO)[C@@H](O)[C@H](O)[C@H]2O)[C@H](O)[C@@H](O)[C@@H]1O` were 130 µM and 0.43.

Regarding `NS(=O)(=O)OCc1cccc(N[C@@H]2O[C@H](CO)[C@@H](O)[C@H](O)[C@H]2O)c1`, the Ratio in experiment [1] came to 1.17. On the same count and under the same terms, in the case of `CO[C@H]1O[C@H](COS(=O)(=O)O)[C@@H](O)[C@H](O)[C@H]1OCc1ccccc1` it was 1.01; in that of `O=S(=O)(O)OC[C@H]1O[C@@H](Oc2cccc(CO)c2)[C@H](O)[C@@H](O)[C@@H]1O`, 0.69. For `CCCCCCCCc1ccc(O[C@H]2O[C@H](COS(=O)(=O)O)[C@@H](O)[C@H](O)[C@H]2O)cc1`, the Ki in experiment [2] was determined as 100 µM. In turn, `O=Cc1cccc(O[C@@H]2O[C@H](COS(=O)(=O)O)[C@@H](O)[C@H](O)[C@H]2O)c1` registered a Ki in experiment [2] of 1700 µM. Besides, in experiment [3], the Michaelis-Menten constant (Km) came to 712 µM. The Vmax in experiment [4] worked out at 0.247 µM/s. Further, in experiment [1], the Ratio is 0.67. In the case of `OC[C@H]1O[C@H](Oc2ccccc2)[C@H](O)[C@@H](O)[C@@H]1O`, in experiment [1], the Ratio worked out at 0.88. `O=S(=O)(O)OC[C@H]1O[C@H](Oc2ccccc2)[C@H](O)[C@@H](O)[C@@H]1O`: the Ratio in experiment [1] was found to be 1.17.

For the molecule `OC[C@H]1O[C@@H](NC(=S)Nc2ccccc2)[C@H](O)[C@@H](O)[C@@H]1O`, the Ratio in experiment [1] was determined as 1.04.

The values above are taken from ChEMBL document CHEMBL4004850, “Rational design of reversible inhibitors for trehalose 6-phosphate phosphatases” (Eur J Med Chem, 2017).
